Test results from ChEMBL document CHEMBL1135543, “Alpha(1)-adrenoceptor antagonists. 4. Pharmacophore-based design, synthesis, and biological evaluation of new imidazo-, benzimidazo-, and indoloarylpiperazine derivatives” (J Med Chem, 2002).

Tests used:
[1] = target: T1, Adrenergic receptor alpha-1 (Rattus norvegicus, UniProt P15823+P23944+P43140); assay: Binding affinity against Alpha-1 adrenergic receptor by displacing [3H]-prazosin radioligand in rat cortex membrane; format: cell membranes, Brain
T1 sequence (P15823 whole entry): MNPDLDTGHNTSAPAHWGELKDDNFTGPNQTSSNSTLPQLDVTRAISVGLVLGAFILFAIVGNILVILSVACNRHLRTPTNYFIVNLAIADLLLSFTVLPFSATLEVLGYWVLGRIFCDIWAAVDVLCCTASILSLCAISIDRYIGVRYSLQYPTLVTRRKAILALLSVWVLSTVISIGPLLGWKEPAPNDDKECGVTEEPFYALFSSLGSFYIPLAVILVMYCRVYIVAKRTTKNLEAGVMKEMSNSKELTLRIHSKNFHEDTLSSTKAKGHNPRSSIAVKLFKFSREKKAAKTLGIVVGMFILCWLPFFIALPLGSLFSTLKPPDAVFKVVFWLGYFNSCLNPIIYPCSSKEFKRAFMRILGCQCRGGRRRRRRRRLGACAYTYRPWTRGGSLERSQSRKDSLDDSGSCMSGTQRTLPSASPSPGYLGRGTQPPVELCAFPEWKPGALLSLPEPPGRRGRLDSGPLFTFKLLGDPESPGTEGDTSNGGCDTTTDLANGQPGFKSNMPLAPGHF
T1 sequence (P23944 whole entry): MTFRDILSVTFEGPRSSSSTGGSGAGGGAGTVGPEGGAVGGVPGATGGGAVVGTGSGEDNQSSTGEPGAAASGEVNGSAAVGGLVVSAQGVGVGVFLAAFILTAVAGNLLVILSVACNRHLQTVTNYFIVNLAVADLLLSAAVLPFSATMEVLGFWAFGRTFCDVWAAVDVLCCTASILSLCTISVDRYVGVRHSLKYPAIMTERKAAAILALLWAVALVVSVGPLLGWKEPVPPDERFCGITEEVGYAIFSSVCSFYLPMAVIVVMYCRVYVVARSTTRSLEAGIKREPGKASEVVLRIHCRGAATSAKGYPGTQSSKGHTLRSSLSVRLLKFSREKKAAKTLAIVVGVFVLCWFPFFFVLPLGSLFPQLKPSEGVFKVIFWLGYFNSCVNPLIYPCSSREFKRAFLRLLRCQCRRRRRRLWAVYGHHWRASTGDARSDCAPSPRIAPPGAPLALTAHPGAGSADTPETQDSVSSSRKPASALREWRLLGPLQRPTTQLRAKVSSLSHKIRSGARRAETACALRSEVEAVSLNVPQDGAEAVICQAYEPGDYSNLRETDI
T1 sequence (P43140 whole entry): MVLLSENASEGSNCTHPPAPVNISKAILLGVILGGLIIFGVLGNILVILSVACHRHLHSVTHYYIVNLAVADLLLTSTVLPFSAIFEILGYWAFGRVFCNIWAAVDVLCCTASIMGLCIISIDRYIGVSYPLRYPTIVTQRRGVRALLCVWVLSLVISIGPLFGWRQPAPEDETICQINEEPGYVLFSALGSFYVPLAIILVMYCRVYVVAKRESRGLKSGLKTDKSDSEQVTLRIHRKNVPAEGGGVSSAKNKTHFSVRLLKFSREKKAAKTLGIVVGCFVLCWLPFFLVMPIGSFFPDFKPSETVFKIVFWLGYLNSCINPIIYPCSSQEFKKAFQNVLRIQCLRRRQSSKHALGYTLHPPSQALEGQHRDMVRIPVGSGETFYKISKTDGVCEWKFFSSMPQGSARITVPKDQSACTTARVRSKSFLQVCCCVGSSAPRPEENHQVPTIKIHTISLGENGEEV
Method in brief: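 Rat cerebral cortex membranes washed in 50 mM Tris-HCl pH 7.7 with 5 mM EDTA, stored at –80 °C, then assayed in 50 mM Tris-HCl pH 7.7 (0.2–0.3 mg protein). Incubation 60 min at 25 °C with 0.1 nM [3H]prazosin; nonspecific binding defined with 1 μM prazosin. Seven displacer concentrations in triplicate, GF/C filtration. IC50 by log-probit, Ki by Cheng–Prusoff (Kd 0.24 nM).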

[2] = target: T2, Adrenergic receptor alpha-2 (Rattus norvegicus, UniProt P22086+P19328+P22909); assay: Binding affinity against Alpha-2 adrenergic receptor by displacing [3H]rauwolscine radioligand in rat cortex membrane; format: cell membranes, Brain
T2 sequence (P22086 whole entry): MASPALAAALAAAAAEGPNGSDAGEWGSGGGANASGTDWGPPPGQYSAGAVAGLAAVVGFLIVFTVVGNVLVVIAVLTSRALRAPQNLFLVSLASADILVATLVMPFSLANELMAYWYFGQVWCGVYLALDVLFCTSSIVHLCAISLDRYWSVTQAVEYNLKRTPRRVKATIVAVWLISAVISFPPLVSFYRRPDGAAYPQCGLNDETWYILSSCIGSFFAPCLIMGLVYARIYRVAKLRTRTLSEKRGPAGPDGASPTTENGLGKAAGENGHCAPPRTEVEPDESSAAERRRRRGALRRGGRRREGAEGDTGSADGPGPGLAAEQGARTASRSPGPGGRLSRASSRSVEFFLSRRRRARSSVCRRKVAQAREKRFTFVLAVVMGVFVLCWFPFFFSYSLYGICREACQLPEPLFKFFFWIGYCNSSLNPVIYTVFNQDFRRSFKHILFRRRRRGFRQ
T2 sequence (P19328 whole entry): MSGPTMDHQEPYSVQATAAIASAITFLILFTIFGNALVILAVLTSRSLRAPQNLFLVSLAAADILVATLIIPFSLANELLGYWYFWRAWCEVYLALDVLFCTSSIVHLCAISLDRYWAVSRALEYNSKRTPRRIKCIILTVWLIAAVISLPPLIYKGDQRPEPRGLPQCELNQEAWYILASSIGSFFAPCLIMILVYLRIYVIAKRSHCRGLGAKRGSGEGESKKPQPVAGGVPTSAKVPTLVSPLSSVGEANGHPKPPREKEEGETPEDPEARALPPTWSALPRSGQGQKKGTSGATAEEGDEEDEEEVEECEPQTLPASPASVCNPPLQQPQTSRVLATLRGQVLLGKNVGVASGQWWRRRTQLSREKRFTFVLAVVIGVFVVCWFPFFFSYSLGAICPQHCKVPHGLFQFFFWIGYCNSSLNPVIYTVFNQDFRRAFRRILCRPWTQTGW
T2 sequence (P22909 whole entry): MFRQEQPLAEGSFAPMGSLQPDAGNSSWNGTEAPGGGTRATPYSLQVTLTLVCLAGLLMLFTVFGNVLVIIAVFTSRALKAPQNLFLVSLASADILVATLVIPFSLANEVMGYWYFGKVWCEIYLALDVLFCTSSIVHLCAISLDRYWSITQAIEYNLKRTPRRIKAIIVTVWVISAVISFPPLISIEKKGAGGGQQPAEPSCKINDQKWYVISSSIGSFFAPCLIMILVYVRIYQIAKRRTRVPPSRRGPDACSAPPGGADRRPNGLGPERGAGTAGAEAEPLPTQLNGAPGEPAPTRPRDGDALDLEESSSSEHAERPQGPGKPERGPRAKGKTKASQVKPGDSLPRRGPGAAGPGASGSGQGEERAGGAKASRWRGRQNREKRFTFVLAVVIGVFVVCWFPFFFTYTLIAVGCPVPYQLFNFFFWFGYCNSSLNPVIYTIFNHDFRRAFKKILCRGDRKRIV

[3] = target: T3, 5-hydroxytryptamine receptor 1A (Rattus norvegicus, UniProt P19327); assay: Binding affinity against 5-hydroxytryptamine 1A receptor by displacing [3H]8-OH-DPAT radioligand in rat cortex membrane; format: cell membranes
T3 sequence (P19327 whole entry): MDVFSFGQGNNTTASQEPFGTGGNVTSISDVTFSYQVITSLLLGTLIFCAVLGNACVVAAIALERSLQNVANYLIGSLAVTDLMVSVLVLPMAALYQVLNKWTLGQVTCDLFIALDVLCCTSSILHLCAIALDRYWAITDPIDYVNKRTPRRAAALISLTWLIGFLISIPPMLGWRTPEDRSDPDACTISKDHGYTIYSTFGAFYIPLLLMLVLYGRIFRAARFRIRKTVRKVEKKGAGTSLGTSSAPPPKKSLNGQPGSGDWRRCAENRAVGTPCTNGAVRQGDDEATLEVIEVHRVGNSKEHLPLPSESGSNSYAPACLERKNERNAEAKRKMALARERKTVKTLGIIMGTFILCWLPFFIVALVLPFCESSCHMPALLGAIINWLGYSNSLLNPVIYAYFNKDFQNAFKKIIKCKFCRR
Method in brief: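 Rat cortex membranes, pre-incubated 10 min at 37 °C to remove endogenous 5-HT, stored at –80 °C, then resuspended in 50 mM Tris-HCl pH 7.4 (0.2–0.3 mg protein). GF/C filtration, scintillation counting.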

[4] = target: T1, Adrenergic receptor alpha-1; assay: Intrinsic activity for displacement of [3H]prazosin from Alpha-1 adrenergic receptor of rat cerebral cortex membrane in the presence of 1 nM GTP; format: tissue-based
Method in brief: (§1)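 [3H]prazosin competition on rat cerebral cortex membranes, run with and without GTP (1 nM in table footnote, 1 mM in text). The GTP shift is the ratio of the affinity constant with GTP to that without. Values are means ± SEM of three experiments.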

[5] = target: T1, Adrenergic receptor alpha-1; assay: Intrinsic activity for displacement of [3H]prazosin from Alpha-1 adrenergic receptor of rat cerebral cortex membrane in the absence of 1 nM GTP; format: tissue-based; method in brief: as §1
[6] = target: T1, Adrenergic receptor alpha-1; assay: Binding affinity against Alpha-1 adrenergic receptor by displacing [3H]prazosin radioligand in rat cortex membrane.; format: cell membranes, Brain

SMILES	Ki [1]	Ki [2]	Ki [3]	Ki [4]	Ki [5]	Ki [6]
COc1ccccc1N1CCN(CCn2nc(-n3ccnc3)ccc2=O)CC1	237 nM	1492 nM	–	–	–	–
O=c1ccc(-n2ccnc2)nn1CCCCN1CCN(c2ccccc2Cl)CC1	24.6 nM	65.2 nM	–	–	–	–
COc1ccccc1N1CCN(CCCCCCn2nc(-n3ccnc3)ccc2=O)CC1	52.5 nM	131 nM	–	–	–	–
COc1ccccc1N1CCN(CCn2nc(-n3cnc4ccccc43)ccc2=O)CC1	33 nM	350 nM	541 nM	–	–	–
O=c1ccc(-n2cnc3ccccc32)nn1CCCCCCN1CCN(c2ccccc2Cl)CC1	15.1 nM	31.5 nM	617 nM	–	–	–
O=c1ccc(-n2ccnc2)nn1CCN1CCN(c2ccccc2Cl)CC1	472 nM	2072 nM	–	–	–	–
COc1ccccc1N1CCN(CCCCCCCn2nc(-n3cnc4ccccc43)ccc2=O)CC1	1.7 nM	89.8 nM	–	–	–	–
O=c1ccc(-n2cnc3ccccc32)nn1CCN1CCN(c2ccccc2Cl)CC1	70.4 nM	265 nM	1010 nM	–	–	–
O=c1ccc(-n2ccnc2)nn1CCCN1CCN(c2ccccc2Cl)CC1	–	–	617 nM	–	–	–
O=c1ccc(-n2ccnc2)nn1CCCCCCN1CCN(c2ccccc2Cl)CC1	29.7 nM	138 nM	–	–	–	–
COc1ccccc1N1CCN(CCCCCCn2nc(-n3ccc4ccccc43)ccc2=O)CC1	2.8 nM	104 nM	514 nM	–	–	–

More lines, now with the values ahead:

Ki [1]	Ki [2]	Ki [3]	Ki [4]	Ki [5]	Ki [6]	SMILES
3.2 nM	170 nM	103 nM	–	–	–	COc1ccccc1N1CCN(CCCn2nc(-n3ccc4ccccc43)ccc2=O)CC1
–	–	382 nM	–	–	–	COc1ccccc1N1CCN(CCCn2nc(-n3cnc4ccccc43)ccc2=O)CC1
6.4 nM	113 nM	106 nM	–	–	–	COc1ccccc1N1CCN(CCCCCCn2nc(-n3cnc4ccccc43)ccc2=O)CC1
–	–	315 nM	0.97 nM	1.2 nM	–	COc1ccccc1N1CCN(CCCCn2nc(-n3cnc4ccccc43)ccc2=O)CC1
1 nM	10.3 nM	182 nM	–	–	–	O=c1ccc(-n2cnc3ccccc32)nn1CCCCCCCN1CCN(c2ccccc2Cl)CC1
22.7 nM	1098 nM	310 nM	–	–	–	COc1ccccc1N1CCN(CCn2nc(-n3ccc4ccccc43)ccc2=O)CC1
3.1 nM	30.5 nM	127 nM	–	–	–	COc1ccccc1N1CCN(CCCCCn2nc(-n3cnc4ccccc43)ccc2=O)CC1
1.3 nM	5.8 nM	181 nM	–	–	–	O=c1ccc(-n2cnc3ccccc32)nn1CCCCN1CCN(c2ccccc2Cl)CC1
–	76.5 nM	98.7 nM	–	–	6 nM	COc1ccccc1N1CCN(CCCCCCCn2nc(-n3ccnc3)ccc2=O)CC1
23.3 nM	134 nM	323 nM	–	–	–	O=c1ccc(-n2ccnc2)nn1CCCCCN1CCN(c2ccccc2Cl)CC1
–	306 nM	181 nM	–	–	1.1 nM	COc1ccccc1N1CCN(CCCCCCCn2nc(-n3ccc4ccccc43)ccc2=O)CC1
37.5 nM	427 nM	223 nM	–	–	–	COc1ccccc1N1CCN(CCCCCn2nc(-n3ccnc3)ccc2=O)CC1
–	–	461 nM	–	–	–	O=c1ccc(-n2cnc3ccccc32)nn1CCCN1CCN(c2ccccc2Cl)CC1
6.8 nM	95.6 nM	141 nM	–	–	–	COc1ccccc1N1CCN(CCCCCn2nc(-n3ccc4ccccc43)ccc2=O)CC1
4.5 nM	127 nM	351 nM	–	–	–	O=c1ccc(-n2cnc3ccccc32)nn1CCCCCN1CCN(c2ccccc2Cl)CC1
–	–	463 nM	–	–	–	COc1ccccc1N1CCN(CCCn2nc(-n3ccnc3)ccc2=O)CC1
